Measured values: ChEMBL document CHEMBL5634209, “Computational design, synthesis, and assessment of 3-(4-(4-(1,3,4-oxadiazol-2-yl)-1H-imidazol-2-yl)phenyl)-1,2,4-oxadiazole derivatives as effective epidermal growth factor receptor inhibitors: a prospective strategy for anticancer therapy” (RSC Med Chem, 2024)
Values belong to the compound of their own block, whether it stands above or below them.

Legend:
PC-3 = test: Antiproliferative activity against human PC-3 cells assessed as reduction in cell viability measured after 48 hrs by MTT assay; type: functional, cell-based; conditions: PC-3, 48 h
In short: (§1)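 Cells were grown at 37 °C in 5% CO2 in medium with 10% FBS: RPMI-1640 for A549, DU-145 and HepG2, and DMEM/F12 for PC-3. They were seeded at 5×10^3/well. At 70–80% confluence they were exposed to a concentration range diluted from a 60 mM DMSO stock for 48 h at 37 °C, with 0.1% DMSO as vehicle. MTT 5 mg/mL stock was added for 4 h, formazan dissolved in DMSO, A570 read, and % inhibition calculated against control. IC50 was taken from the concentration series.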

HepG2 [1] = test: Antiproliferative activity against human HepG2 cells assessed as reduction in cell viability measured after 48 hrs by MTT assay; type: functional, cell-based; conditions: HepG2, 48 h; in short: as §1
DU-145 = test: Antiproliferative activity against human DU-145 cells assessed as reduction in cell viability measured after 48 hrs by MTT assay; type: functional, cell-based; conditions: DU-145, 48 h; in short: as §1
[2] = Cytotoxicity against African green monkey Vero cells assessed as reduction in cell viability measured after 48 hrs by MTT assay; type: toxicity, cell-based; conditions: African green monkey (Chlorocebus sabaeus)
[3] = Selectivity index, ratio of IC50 for cytotoxicity against African green monkey Vero cells to IC50 for antiproliferative activity against human PC-3 cells; type: toxicity, cell-based; conditions: Vero cells versus PC-3 cells, read-out: Ratio IC50
[4] = Selectivity index, ratio of IC50 for cytotoxicity against African green monkey Vero cells to IC50 for antiproliferative activity against human HepG2 cells; type: toxicity, cell-based; conditions: Vero cells versus HepG2 cells, read-out: Ratio IC50
[5] = Selectivity index, ratio of IC50 for cytotoxicity against African green monkey Vero cells to IC50 for antiproliferative activity against human DU-145 cells; type: toxicity, cell-based; conditions: Vero cells versus DU-145 cells, read-out: Ratio IC50
A549 = test: Antiproliferative activity against human A549 cells assessed as reduction in cell viability measured after 48 hrs by MTT assay; type: functional, cell-based; conditions: A549, 48 h; in short: as §1
[6] = Selectivity index, ratio of IC50 for cytotoxicity against African green monkey Vero cells to IC50 for antiproliferative activity against human A549 cells; type: toxicity, cell-based; conditions: Vero cells versus A549 cells, read-out: Ratio IC50
[7] = target: Epidermal growth factor receptor (Homo sapiens, UniProt P00533); test: Inhibition of wild type EGFR (unknown origin) incubated for 40 mins by Kinase Glo Max reagent based luminescence analysis
[8] = target: Epidermal growth factor receptor (Homo sapiens, UniProt P00533, T790M); test: Inhibition of EGFR T790M mutant (unknown origin) incubated for 40 mins by Kinase Glo Max reagent based luminescence analysis
HepG2 [9] = test: Induction of cell cycle arrest in human HepG2 cells assessed as accumulation of cell debris at 0.11 uM incubated for 24 hrs by propidium iodide staining based flow cytometry (reference value: 0.12%); type: functional
In short: (§2)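 HepG2 cells were seeded, incubated overnight at 37 °C and, at 70–80% confluence, treated 24 h with 0.11, 0.22 or 0.44 µM in fresh medium; untreated cells served as control. Cells were then digested, washed in PBS and fixed in pre-cooled 75% ethanol at 4 °C for over 18 h. Staining used propidium iodide 50 µg/mL plus RNase 50 µg/mL for 30 min at 37 °C, and DNA content was read by flow cytometry.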

HepG2 [10] = test: Induction of cell cycle arrest in human HepG2 cells assessed as accumulation of cells at G0/G1 phase at 0.11 uM incubated for 24 hrs by propidium iodide staining based flow cytometry (reference value: 35.61%); type: functional; in short: as §2
HepG2 [11] = test: Induction of cell cycle arrest in human HepG2 cells assessed as accumulation of cells at G2/M phase at 0.11 uM incubated for 24 hrs by propidium iodide staining based flow cytometry (reference value: 18.81%); type: functional; in short: as §2
HepG2 [12] = test: Induction of cell cycle arrest in human HepG2 cells assessed as accumulation of cells at S phase at 0.11 uM incubated for 24 hrs by propidium iodide staining based flow cytometry (reference value: 46.98%); type: functional; in short: as §2
HepG2 [13] = test: Induction of cell cycle arrest in human HepG2 cells assessed as accumulation of cell debris at […] incubated for 24 hrs by propidium iodide staining based flow cytometry (reference value: 0.12%); type: functional; conditions: dose 0.22 µM
HepG2 [14] = test: Induction of cell cycle arrest in human HepG2 cells assessed as accumulation of cells at G0/G1 phase at […] incubated for 24 hrs by propidium iodide staining based flow cytometry (reference value: 35.61%); type: functional; conditions: dose 0.22 µM
HepG2 [15] = test: Induction of cell cycle arrest in human HepG2 cells assessed as accumulation of cells at G2/M phase at […] incubated for 24 hrs by propidium iodide staining based flow cytometry (reference value: 18.81%); type: functional; conditions: dose 0.22 µM
HepG2 [16] = test: Induction of cell cycle arrest in human HepG2 cells assessed as accumulation of cells at S phase at […] incubated for 24 hrs by propidium iodide staining based flow cytometry (reference value: 46.98%); type: functional; conditions: dose 0.22 µM
HepG2 [17] = test: Induction of cell cycle arrest in human HepG2 cells assessed as accumulation of cell debris at 0.44 uM incubated for 24 hrs by propidium iodide staining based flow cytometry (reference value: 0.12%); type: functional; in short: as §2
HepG2 [18] = test: Induction of cell cycle arrest in human HepG2 cells assessed as accumulation of cells at G0/G1 phase at 0.44 uM incubated for 24 hrs by propidium iodide staining based flow cytometry (reference value: 35.61%); type: functional; in short: as §2
HepG2 [19] = test: Induction of cell cycle arrest in human HepG2 cells assessed as accumulation of cells at G2/M phase at 0.44 uM incubated for 24 hrs by propidium iodide staining based flow cytometry (reference value: 18.81%); type: functional; in short: as §2
HepG2 [20] = test: Induction of cell cycle arrest in human HepG2 cells assessed as accumulation of cells at S phase at 0.44 uM incubated for 24 hrs by propidium iodide staining based flow cytometry (reference value: 46.98%); type: functional; in short: as §2
HepG2 [21] = test: Induction of apoptosis in human HepG2 cells assessed as viable cells at 0.11 uM incubated for 24 hrs by AnnexinV-FITC/PI staining based flow cytometry (reference value: 96.94%); type: functional; conditions: read-out: Activity
HepG2 [22] = test: Induction of apoptosis in human HepG2 cells assessed as early apoptotic cells at 0.11 uM incubated for 24 hrs by AnnexinV-FITC/PI staining based flow cytometry (reference value: 2.91%); type: functional
HepG2 [23] = test: Induction of apoptosis in human HepG2 cells assessed as late apoptotic cells at 0.11 uM incubated for 24 hrs by AnnexinV-FITC/PI staining based flow cytometry (reference value: 0.032%); type: functional
HepG2 [24] = test: Induction of apoptosis in human HepG2 cells assessed as necrotic cells at 0.11 uM incubated for 24 hrs by AnnexinV-FITC/PI staining based flow cytometry (reference value: 0.12%); type: functional
HepG2 [25] = test: Induction of apoptosis in human HepG2 cells assessed as viable cells at […] incubated for 24 hrs by AnnexinV-FITC/PI staining based flow cytometry (reference value: 96.94%); type: functional; conditions: dose 0.22 µM, read-out: Activity
HepG2 [26] = test: Induction of apoptosis in human HepG2 cells assessed as early apoptotic cells at […] incubated for 24 hrs by AnnexinV-FITC/PI staining based flow cytometry (reference value: 2.91%); type: functional; conditions: dose 0.22 µM
HepG2 [27] = test: Induction of apoptosis in human HepG2 cells assessed as late apoptotic cells at […] incubated for 24 hrs by AnnexinV-FITC/PI staining based flow cytometry (reference value: 0.032%); type: functional; conditions: dose 0.22 µM
HepG2 [28] = test: Induction of apoptosis in human HepG2 cells assessed as necrotic cells at […] incubated for 24 hrs by AnnexinV-FITC/PI staining based flow cytometry (reference value: 0.12%); type: functional; conditions: dose 0.22 µM
HepG2 [29] = test: Induction of apoptosis in human HepG2 cells assessed as viable cells at 0.44 uM incubated for 24 hrs by AnnexinV-FITC/PI staining based flow cytometry (reference value: 96.94%); type: functional; conditions: read-out: Activity
HepG2 [30] = test: Induction of apoptosis in human HepG2 cells assessed as early apoptotic cells at 0.44 uM incubated for 24 hrs by AnnexinV-FITC/PI staining based flow cytometry (reference value: 2.91%); type: functional
HepG2 [31] = test: Induction of apoptosis in human HepG2 cells assessed as late apoptotic cells at 0.44 uM incubated for 24 hrs by AnnexinV-FITC/PI staining based flow cytometry (reference value: 0.032%); type: functional
HepG2 [32] = test: Induction of apoptosis in human HepG2 cells assessed as necrotic cells at 0.44 uM incubated for 24 hrs by AnnexinV-FITC/PI staining based flow cytometry (reference value: 0.12%); type: functional

Sequence of Epidermal growth factor receptor (Homo sapiens, UniProt P00533, T790M) (P00533 25-1210 T790M limits assumed): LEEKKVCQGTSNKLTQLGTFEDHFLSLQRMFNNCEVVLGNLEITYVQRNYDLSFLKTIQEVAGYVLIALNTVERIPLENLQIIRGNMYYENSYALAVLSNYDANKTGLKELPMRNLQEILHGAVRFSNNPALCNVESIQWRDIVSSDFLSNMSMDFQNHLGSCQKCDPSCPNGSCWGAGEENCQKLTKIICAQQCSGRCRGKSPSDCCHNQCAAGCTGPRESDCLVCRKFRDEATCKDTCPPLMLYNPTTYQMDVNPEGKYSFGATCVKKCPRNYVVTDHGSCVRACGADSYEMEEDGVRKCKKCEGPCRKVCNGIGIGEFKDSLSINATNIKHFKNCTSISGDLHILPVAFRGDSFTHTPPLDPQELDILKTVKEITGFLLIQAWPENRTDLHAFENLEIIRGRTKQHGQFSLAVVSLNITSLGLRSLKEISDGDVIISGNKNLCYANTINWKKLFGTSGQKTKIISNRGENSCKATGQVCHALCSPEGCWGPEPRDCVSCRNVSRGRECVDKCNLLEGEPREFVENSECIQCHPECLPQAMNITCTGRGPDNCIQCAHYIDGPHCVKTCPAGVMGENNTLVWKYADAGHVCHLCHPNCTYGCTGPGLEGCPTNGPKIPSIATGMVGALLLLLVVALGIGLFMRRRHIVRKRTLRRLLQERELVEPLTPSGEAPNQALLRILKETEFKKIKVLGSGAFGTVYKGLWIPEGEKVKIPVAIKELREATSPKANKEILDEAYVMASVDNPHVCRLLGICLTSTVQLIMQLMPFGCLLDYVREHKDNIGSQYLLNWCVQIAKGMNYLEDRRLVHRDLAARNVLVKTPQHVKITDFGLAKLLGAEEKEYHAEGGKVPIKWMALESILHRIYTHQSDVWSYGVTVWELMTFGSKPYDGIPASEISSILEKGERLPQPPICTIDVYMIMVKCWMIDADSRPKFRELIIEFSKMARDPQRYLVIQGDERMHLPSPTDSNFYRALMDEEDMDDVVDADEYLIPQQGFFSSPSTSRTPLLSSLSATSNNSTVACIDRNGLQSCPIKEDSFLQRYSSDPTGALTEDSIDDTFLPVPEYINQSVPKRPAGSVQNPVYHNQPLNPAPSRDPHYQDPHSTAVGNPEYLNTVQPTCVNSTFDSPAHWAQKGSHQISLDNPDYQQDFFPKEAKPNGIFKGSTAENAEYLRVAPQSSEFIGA
Sequence of Epidermal growth factor receptor (Homo sapiens, UniProt P00533) (P00533 whole entry): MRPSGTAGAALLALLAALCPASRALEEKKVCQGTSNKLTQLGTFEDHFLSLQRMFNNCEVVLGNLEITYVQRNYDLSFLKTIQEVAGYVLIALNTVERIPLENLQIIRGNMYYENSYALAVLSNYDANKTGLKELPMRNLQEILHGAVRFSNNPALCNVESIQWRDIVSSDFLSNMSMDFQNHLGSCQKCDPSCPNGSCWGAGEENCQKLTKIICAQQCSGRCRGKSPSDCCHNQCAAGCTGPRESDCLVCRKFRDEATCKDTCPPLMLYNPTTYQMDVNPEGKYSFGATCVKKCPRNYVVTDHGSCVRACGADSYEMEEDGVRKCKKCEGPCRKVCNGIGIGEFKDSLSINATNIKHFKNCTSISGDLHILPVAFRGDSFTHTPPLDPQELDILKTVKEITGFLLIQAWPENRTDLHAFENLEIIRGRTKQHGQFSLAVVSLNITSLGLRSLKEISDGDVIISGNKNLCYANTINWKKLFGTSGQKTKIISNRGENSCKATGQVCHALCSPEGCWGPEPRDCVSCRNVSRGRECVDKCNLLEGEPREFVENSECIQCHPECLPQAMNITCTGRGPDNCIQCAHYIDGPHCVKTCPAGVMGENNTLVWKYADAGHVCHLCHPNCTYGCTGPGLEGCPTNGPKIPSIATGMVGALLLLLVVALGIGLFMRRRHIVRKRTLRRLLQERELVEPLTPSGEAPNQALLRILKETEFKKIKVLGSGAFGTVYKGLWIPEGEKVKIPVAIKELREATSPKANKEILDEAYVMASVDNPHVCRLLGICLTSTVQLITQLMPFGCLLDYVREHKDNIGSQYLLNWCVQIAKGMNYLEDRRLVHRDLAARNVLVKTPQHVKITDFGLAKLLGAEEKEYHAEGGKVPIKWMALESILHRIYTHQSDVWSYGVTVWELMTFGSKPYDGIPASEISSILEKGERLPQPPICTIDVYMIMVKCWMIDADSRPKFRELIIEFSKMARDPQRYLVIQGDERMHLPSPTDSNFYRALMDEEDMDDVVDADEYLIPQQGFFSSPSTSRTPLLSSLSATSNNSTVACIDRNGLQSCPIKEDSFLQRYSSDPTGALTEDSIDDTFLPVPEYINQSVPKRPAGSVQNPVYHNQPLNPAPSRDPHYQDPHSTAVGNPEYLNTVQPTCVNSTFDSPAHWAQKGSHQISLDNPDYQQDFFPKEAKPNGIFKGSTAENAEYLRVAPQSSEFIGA

IC50 (PC-3): 2.23 µM | IC50 (HepG2 [1]): 5.33 µM | IC50 (DU-145): 3.81 µM
SMILES: O=[N+]([O-])c1ccc(-c2nc(-c3ccc(-c4nc(-c5nnc(-c6ccncc6)o5)c[nH]4)cc3)no2)cc1
IC50 at 48 h [2]: > 24 µM | selectivity ratio [3]: 8.96 | selectivity ratio [4]: 4.5 | selectivity ratio [5]: 6.29

IC50 (PC-3): 3.47 µM | IC50 (A549): 2.68 µM | IC50 (HepG2 [1]): 3.76 µM | IC50 (DU-145): 4.25 µM
SMILES: Brc1ccc(-c2nc(-c3ccc(-c4nc(-c5nnc(-c6ccncc6)o5)c[nH]4)cc3)no2)cc1
IC50 at 48 h [2]: > 20 µM | selectivity ratio [3]: 5.34 | selectivity ratio [6]: 7.46 | selectivity ratio [4]: 5.31 | selectivity ratio [5]: 4.7

IC50 (A549): 8.21 µM | IC50 (HepG2 [1]): 6.99 µM
SMILES: N#Cc1ccc(-c2nc(-c3ccc(-c4nc(-c5nnc(-c6ccncc6)o5)c[nH]4)cc3)no2)cc1
IC50 at 48 h [2]: > 23 µM | selectivity ratio [6]: 2.8 | selectivity ratio [4]: 3.29

IC50 (PC-3): 4.58 µM | IC50 (A549): 4.84 µM | IC50 (HepG2 [1]): 5.78 µM
SMILES: Clc1ccc(-c2nc(-c3ccc(-c4nc(-c5nnc(-c6ccncc6)o5)c[nH]4)cc3)no2)cc1
IC50 at 48 h [2]: > 25 µM | selectivity ratio [3]: 5.46 | selectivity ratio [6]: 5.16 | selectivity ratio [4]: 4.32

IC50 (PC-3): 0.12 µM | IC50 (A549): 0.13 µM | IC50 (HepG2 [1]): 0.11 µM | IC50 (DU-145): 0.43 µM | IC50 [7]: 0.102 µM | IC50 [8]: 1.09 µM
SMILES: COc1cc(-c2nc(-c3ccc(-c4nc(-c5nnc(-c6ccncc6)o5)c[nH]4)cc3)no2)cc(OC)c1OC
IC50 at 48 h [2]: > 14 µM | selectivity ratio [3]: 117 | selectivity ratio [6]: 108 | selectivity ratio [4]: 127 | selectivity ratio [5]: 32.5 | Activity (HepG2 [9]): 0.71% | Activity (HepG2 [10]): 37.51% | Activity (HepG2 [11]): 23.99% | Activity (HepG2 [12]): 38.98% | Activity (HepG2 [13]): 6.72% | Activity (HepG2 [14]): 36.01% | Activity (HepG2 [15]): 34.03% | Activity (HepG2 [16]): 31.16% | Activity (HepG2 [17]): 41.32% | Activity (HepG2 [18]): 35.02% | Activity (HepG2 [19]): 47.32% | Activity (HepG2 [20]): 19.22% | viability at 0.11 µM (HepG2 [21]): 79.6% | Activity (HepG2 [22]): 11.32% | Activity (HepG2 [23]): 8.96% | Activity (HepG2 [24]): 0.14% | viability at […] (HepG2 [25]): 65.4% | Activity (HepG2 [26]): 12.33% | Activity (HepG2 [27]): 21.78% | Activity (HepG2 [28]): 0.456% | viability at 0.44 µM (HepG2 [29]): 53.3% | Activity (HepG2 [30]): 18.23% | Activity (HepG2 [31]): 27.92% | Activity (HepG2 [32]): 0.563%
